Results taken from ChEMBL document CHEMBL3822448, “The chemical synthesis and preliminary biological studies of phosphodiester and phosphorothioate analogues of 2-methoxy-lysophosphatidylethanolamine” (2016).
Active and inactive are the calls of the source. No cut-off for these calls is given here.

Legend:
PC-3 [1] = assay: Cytotoxicity against human PC3 cells assessed as reduction in cell viability at 5 uM after 24 to 48 hrs by resazurin-based prestoblue assay; format: functional
Summary of the method: (§1)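 PC3 human prostate cancer cells (express LPA1 receptor) seeded at 5,000/well, cultured 24 and 48 h, then treated with LPE analogues at 5, 10, 25 or 50 μM for 24 or 48 h. Viability read with resazurin-based PrestoBlue reagent and expressed as % of untreated control (100%). Means ± SD of at least three independent experiments; P < 0.05 versus control.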

[2] = (§2) Cytotoxicity against human PC3 cells assessed as reduction in cell viability at 25 uM after 48 hrs by resazurin-based prestoblue assay; format: functional, PC-3; summary of the method: as §1
[3] = (§3) Cytotoxicity against human PC3 cells assessed as reduction in cell viability at 50 uM after 48 hrs by resazurin-based prestoblue assay; format: functional, PC-3; summary of the method: as §1
PC-3 [4] = assay: Cytotoxicity against human PC3 cells assessed as reduction in cell viability at 10 uM after 24 to 48 hrs by resazurin-based prestoblue assay; format: functional; summary of the method: as §1
PC-3 [5] = assay: (§4) Cytotoxicity against human PC3 cells assessed as reduction in cell viability at 10 uM after 48 hrs by resazurin-based prestoblue assay; format: functional; summary of the method: as §1
PC-3 [6] = assay: as §2; format: functional; summary of the method: as §1
PC-3 [7] = assay: as §3; format: functional; summary of the method: as §1
PC-3 [8] = assay: Cytotoxicity against human PC3 cells assessed as reduction in cell viability at 50 uM after 24 to 48 hrs by resazurin-based prestoblue assay; format: functional; summary of the method: as §1
[9] = as §4; format: functional, PC-3; summary of the method: as §1
[10] = Cytotoxicity against human PC3 cells assessed as reduction in cell viability at 10 uM after 24 hrs by resazurin-based prestoblue assay; format: functional, PC-3; summary of the method: as §1

**Q.** What does the source list for `CCCCCCCCCCCCCCCC(=O)OCC(COP(=O)(S)OCCN)OC` (configuration not stated)?
**A.** Activity (PC-3 [1]): inactive; Activity [2]: 79.1%; Activity [3]: 70%; Activity (PC-3 [4]): inactive

**Q.** For `CCCCCCCCCCCCCC(=O)OCC(COP(=O)(S)OCCN)OC` (mixture of isomers), which Activity (PC-3 [1]) is on record?
**A.** inactive

**Q.** What about the Activity [2] of the same compound?
**A.** 59.8%

**Q.** And the Activity [3]?
**A.** 43.8%

**Q.** What about the Activity (PC-3 [4]) of the same compound?
**A.** inactive

**Q.** What does the source list for `CCCCCCCC/C=C\CCCCCCCC(=O)OCC(COP(=O)(O)OCCN)OC` (mixture of isomers)?
**A.** Activity (PC-3 [1]): inactive; Activity (PC-3 [5]): Active; Activity (PC-3 [6]): Active; Activity (PC-3 [7]): Active; Activity (PC-3 [4]): inactive

**Q.** For `CCCCCCCC/C=C\CCCCCCCC(=O)OCC(COP(=O)(S)OCCN)OC` (mixture of isomers), which Activity (PC-3 [1]) is on record?
**A.** inactive

**Q.** What about the Activity (PC-3 [8]) of the same compound?
**A.** inactive

**Q.** And the Activity (PC-3 [4])?
**A.** inactive

**Q.** For `CCCCCCCCCCCCCCCCCC(=O)OCC(COP(=O)(S)OCCN)OC` (mixture of isomers), which Activity (PC-3 [1]) is on record?
**A.** inactive

**Q.** What about the Activity (PC-3 [8]) of the same compound?
**A.** inactive

**Q.** What about the Activity (PC-3 [4]) of the same compound?
**A.** inactive

**Q.** With `CCCCCCCCCCCCCCCC(=O)OCC(COP(=O)(O)OCCN)OC` (racemic) as the compound, how does the Activity (PC-3 [1]) read?
**A.** inactive

**Q.** What about the Activity [9] of the same compound?
**A.** 78.8%

**Q.** And the Activity [2]?
**A.** 49.5%

**Q.** What about the Activity [3] of the same compound?
**A.** 24.9%

**Q.** Which Activity [10] does the source give for `CCCCCCCCCCCCCC(=O)OCC(COP(=O)(O)OCCN)OC` (racemic) here?
**A.** 68.2%

**Q.** And the Activity [9]?
**A.** 59.8%

**Q.** And the Activity [2]?
**A.** 22.7%

**Q.** And the Activity [3]?
**A.** 6.3%

**Q.** Which results are given for `CCCCCCCCCCCCCCCCCC(=O)OCC(COP(=O)(O)OCCN)OC` (racemic)?
**A.** Activity (PC-3 [1]): inactive; Activity (PC-3 [5]): Active; Activity (PC-3 [6]): Active; Activity (PC-3 [7]): Active; Activity (PC-3 [4]): inactive
